Reference: ChEMBL document CHEMBL1144760, “Oxygenated cembranoids from a Formosan soft coral Sinularia gibberosa” (J Nat Prod, 2008)
The source made the active and inactive calls. The rule behind the calls is not given here.

Key:
[1] = system: HepG2; assay: Cytotoxicity against human HepG2 cells by MTT assay; assay type: functional, cell-based
[2] = system: MCF7; assay: Cytotoxicity against human MCF7 cells by MTT assay; assay type: functional, cell-based
[3] = Cytotoxicity against human MDA-MB-23 cells by MTT assay; assay type: functional, cell-based
[4] = system: A549; assay: Cytotoxicity against human A549 cells by MTT assay; assay type: functional, cell-based
[5] = system: RAW264.7; assay: Inhibition of LPS-induced iNOS expression in mouse RAW264.7 cells at 10 uM by immunoblot analysis relative to control; assay type: functional
Method in brief: (§1)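 Murine RAW 264.7 macrophages were grown in DMEM with 10% heat-inactivated FBS at 37 °C and 5% CO2. Test agent (10 µM) was added 5 min before LPS (0.01 µg/mL), followed by 16 h incubation. Lysates were cleared at 20000g, and equal protein was run on SDS-PAGE and PVDF. Blots used anti-iNOS or anti-COX-2 (1:1000, 180 min RT), ECL, and a β-actin reprobe. Densitometry was expressed relative to LPS-alone (100%), as mean ± SEM, n = 6.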

[6] = system: RAW264.7; assay: Inhibition of LPS-induced COX2 expression in mouse RAW264.7 cells at 10 uM by immunoblot analysis relative to control; assay type: functional; method in brief: as §1
[7] = system: HepG2; assay: Cytotoxicity against human HepG2 cells at 20 ug/mL by MTT assay; assay type: functional; conditions: read-out: GI
[8] = system: MCF7; assay: Cytotoxicity against human MCF7 cells at 20 ug/mL by MTT assay; assay type: functional; conditions: read-out: GI
[9] = system: A549; assay: Cytotoxicity against human A549 cells at 20 ug/mL by MTT assay; assay type: functional; conditions: read-out: GI
[10] = system: HepG2; assay: Cytotoxicity against human HepG2 cells at 0.5 ug/mL by MTT assay; assay type: functional; conditions: read-out: GI
[11] = system: MCF7; assay: Cytotoxicity against human MCF7 cells at 0.5 ug/mL by MTT assay; assay type: functional; conditions: read-out: GI
[12] = Cytotoxicity against human MDA-MB-23 cells at 0.5 ug/mL by MTT assay; assay type: functional; conditions: read-out: GI
[13] = system: A549; assay: Cytotoxicity against human A549 cells at 0.5 ug/mL by MTT assay; assay type: functional; conditions: read-out: GI

Compound: C/C1=C/C=C(\C(C)C)[C@@H](O)C[C@]2(C)O[C@@H]2CC/C(C)=C/CC1
- IC50 [1]: > 20 µg/mL
- IC50 [2]: > 20 µg/mL
- IC50 [3]: > 20 µg/mL
- IC50 [4]: > 20 µg/mL
- iNOS protein level (% of LPS control) at 10 µM [5]: 76.2%
- COX-2 protein level (% of LPS control) at 10 µM [6]: 54%
- inhibition of growth at 20 µg/mL [7]: 45.5%
- inhibition of growth at 20 µg/mL [8]: 33.4%
- inhibition of growth at 20 µg/mL [9]: 27.2%

Compound: CC(=O)O[C@H]1C2=C(C(C)C)C=C(O2)[C@@H](C)CC/C=C(\C)CC[C@@H]2O[C@]21C (relative stereo) [GIBBEROSENE A]
- IC50 [1]: > 20 µg/mL
- IC50 [2]: > 20 µg/mL
- IC50 [3]: > 20 µg/mL
- IC50 [4]: > 20 µg/mL
- inhibition of growth at 20 µg/mL [7]: < 20%
- inhibition of growth at 20 µg/mL [8]: 41.3%

Compound: CC(=O)O[C@H]1C/C(C(C)C)=C/C=C(/C)CC/C=C(\C)CC[C@@H]2O[C@@]12C (relative stereo) [GIBBEROSENE B]
- IC50 [1]: > 20 µg/mL
- IC50 [2]: > 20 µg/mL
- IC50 [3]: > 20 µg/mL
- IC50 [4]: > 20 µg/mL
- Activity [5]: inactive
- Activity [6]: inactive
- inhibition of growth at 20 µg/mL [7]: 24%
- inhibition of growth at 20 µg/mL [8]: 21.5%

Compound: C/C1=C\CC[C@]2(C)O[C@H]2/C=C(\C(C)C)C[C@H](O)[C@]2(C)O[C@H]2CC1 (relative stereo) [GIBBEROSENE C]
- IC50 [1]: > 20 µg/mL
- IC50 [2]: > 20 µg/mL
- IC50 [3]: > 20 µg/mL
- IC50 [4]: > 20 µg/mL

Compound: CC(=O)O[C@H]1/C=C(C(C)C)\C=C\[C@@](C)(O)CC/C=C(\C)CC[C@@H]2O[C@@]12C (relative stereo) [GIBBEROSENE D]
- IC50 [1]: > 20 µg/mL
- IC50 [2]: > 20 µg/mL
- IC50 [3]: > 20 µg/mL
- IC50 [4]: > 20 µg/mL

Compound: CC(=O)O[C@@H]1/C(C)=C/C[C@H](O)/C(C)=C/CC/C(C)=C\C=C(/C(C)C)[C@H]1OC(C)=O (relative stereo) [GIBBEROSENE E]
- IC50 [1]: > 20 µg/mL
- IC50 [2]: > 20 µg/mL
- IC50 [3]: > 20 µg/mL
- IC50 [4]: > 20 µg/mL
- inhibition of growth at 20 µg/mL [7]: 31.3%
- inhibition of growth at 20 µg/mL [8]: 21%
- inhibition of growth at 20 µg/mL [9]: 25.8%

Compound: CC(=O)O[C@@H]1/C(C)=C/CC/C(C)=C/[C@H](O)C/C(C)=C\C=C(/C(C)C)[C@H]1OC(C)=O (relative stereo) [GIBBEROSENE F]
- IC50 [1]: > 20 µg/mL
- IC50 [2]: > 20 µg/mL
- IC50 [3]: > 20 µg/mL
- IC50 [4]: > 20 µg/mL

Compound: COc1cccc2c1C(=O)c1c(O)c3c(c(O)c1C2=O)C[C@@](O)(C(=O)CO)C[C@@H]3O[C@H]1C[C@H](N)[C@H](O)[C@H](C)O1 [DOXORUBICIN]
- inhibition of growth at 0.5 µg/mL [10]: 66.9%
- inhibition of growth at 0.5 µg/mL [11]: 51.6%
- inhibition of growth at 0.5 µg/mL [12]: 66.6%
- inhibition of growth at 0.5 µg/mL [13]: 73.2%

Compound: C/C1=C/C=C(\C(C)C)CC/C(C)=C/C(O)C/C(C)=C/CC1 (stereo unspecified) [GIBBEROSENE G]
- IC50 [1]: > 20 µg/mL
- IC50 [2]: > 20 µg/mL
- IC50 [3]: > 20 µg/mL
- IC50 [4]: > 20 µg/mL
- inhibition of growth at 20 µg/mL [7]: 23.3%
